Here are results for 3 molecules from ChEMBL document CHEMBL1134055, “The synthesis of amino-acid functionalized beta-carbolines as topoisomerase II inhibitors” (2001).

Experiment [1] concerns PC-3. The experiment can be described thus: In vitro cell growth inhibition of PC3 cell line determined using non-radioactive cell proliferation assay at a dose of 10 uM. Format: functional, Homo sapiens. The method in brief:
(§1)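 Tetrazolium-type colorimetric proliferation assay (CellTiter 96 AQueous, non-radioactive); cells treated at 10, 50 and 100 µM; read as percent cell survival. All points in quadruplicate. Vehicle control DMSO (0.20%); m-AMSA (20, 40 µM) as reference control.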

The subject of experiment [2] is PC-3. The experiment can be described thus: In vitro cell growth inhibition of PC3 cell line determined using non-radioactive cell proliferation assay at a dose of 100 uM. Format: functional, Homo sapiens. The method in brief: as §1
In experiment [3] the test system is NCI-H520. The experiment can be described thus: In vitro cell growth inhibition of H520 cell line determined using non-radioactive cell proliferation assay at a dose of 50 uM. Format: functional, Homo sapiens. An outline of the steps: as §1
Experiment [4] has as its system PC-3. Kind of experiment: In vitro cell growth inhibition of PC3 cell line determined using non-radioactive cell proliferation assay at a dose of 50 uM. Format: functional, Homo sapiens. The method in brief:
as §1

The subject of experiment [5] is NCI-H520. The experiment can be described thus: In vitro cell growth inhibition of H520 cell line determined using non-radioactive cell proliferation assay at a dose of 10 uM. Format: functional, Homo sapiens. An outline of the steps:
as §1

For experiment [6], the system named is NCI-H520. Kind of experiment: In vitro cell growth inhibition of H520 cell line determined using non-radioactive cell proliferation assay at a dose of 100 uM. The experiment is classed as functional, Homo sapiens. The method in brief: as §1
The test system of experiment [7] is PC-3. Kind of experiment: In vitro cell growth inhibition of PC3 cell line determined using Non-Radioactive Cell Proliferation Assay at a dose of 50 uM. Format: functional, Homo sapiens. The method in brief: as §1
The nature of experiment [8]: Inhibition of topo II-mediated DNA relaxation measured by topo II-mediated DNA relaxation assay; - indicates drug does not interaction with topo II. The experiment is classed as functional. An outline of the steps: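 Relaxation of supercoiled plasmid pUC18 DNA (E. coli) by topo II (2.0 units per reaction) in Tris-Cl pH 8.0 buffer with KCl, MgCl2, ATP, DTT and BSA; 1 µL of 1 mM drug in 10% DMSO per 10 µL reaction, enzyme added last; 37 °C for 30-45 min. Stopped with sarkosyl buffer, chloroform/isoamyl alcohol extraction, 1% agarose gel, ethidium stain. Densitometric qualitative scoring; gels in triplicate.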

Experiment [9] concerns NCI-H520. The experiment can be described thus: In vitro cell growth inhibition of H520 cell line determined using Non-Radioactive Cell Proliferation Assay at a dose of 100 uM. The experiment is classed as functional, Homo sapiens. The method in brief: as §1
For experiment [10], the system named is PC-3. The experiment can be described thus: In vitro cell growth inhibition of PC3 cell line determined using Non-Radioactive Cell Proliferation Assay at a dose of 10 uM. Format: functional, Homo sapiens. The method in brief: as §1

In the case of `COC(=O)[C@H]1CCCN1C(=O)[C@@H]1Cc2c([nH]c3ccccc23)[C@@H](c2cc(OC)c(O)c(OC)c2)N1`, the Cell survival in experiment [1] stood at 98%; in [2], 66.3%; in [3], 86.1%; in [4], 99.4%; in experiment [5], 94.3%; in experiment [6] it was 61%.
`COC(=O)[C@@H]1CCCN1C(=O)[C@@H]1Cc2c([nH]c3ccccc23)[C@@H](c2cc(OC)c(O)c(OC)c2)N1`: the Cell survival in [7] is recorded as 98.3%; in [1], 96.8%; in [2], above 100%; in experiment [3], 83.4%; in experiment [9], 86.6%; in [5], 80.5%. Further, the DNA relaxation entry in [8] is “drug does not interact with topo II”.
Take `COC(=O)[C@H](Cc1ccccc1)NC(=O)[C@@H]1Cc2c([nH]c3ccccc23)[C@@H](c2cc(OC)c(O)c(OC)c2)N1`: the Cell survival was 97.8% in experiment [10]; 90.6% in experiment [7]; 18% in experiment [2]; 97.4% in [3]; 14.8% in experiment [9]; 59.4% in [5].
